# Active and inactive are the calls of the source. The calls are words filed in the database; no cut-off is given here.
# Key:
# Mus musculus [1] = assay: Anticonvulsant activity in albino CF1 mouse assessed as protection against subcutaneous metrazol-induced seizures at 30 mg/kg, ip after 0.5 hrs; type: functional, organism-based; design: dose 30 mg/kg
# Procedure, shortened: (§1)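 Mice dosed ip at 30, 100 or 300 mg/kg, then tested 0.5 h and 4 h after administration in the MES or scMet test. Protection was recorded as animals protected over animals tested. Neurotoxicity was recorded as motor impairment or sedation, as animals affected over animals tested.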
# Mus musculus [2] = assay: Anticonvulsant activity in albino CF1 mouse assessed as protection against subcutaneous metrazol-induced seizures at 100 mg/kg, ip after 0.5 hrs; type: functional, organism-based; design: dose 100 mg/kg; procedure, shortened: as §1
# Mus musculus [3] = assay: Anticonvulsant activity in albino CF1 mouse assessed as protection against subcutaneous metrazol-induced seizures at 300 mg/kg, ip after 0.5 hrs; type: functional, organism-based; design: dose 300 mg/kg; procedure, shortened: as §1
# Mus musculus [4] = assay: Anticonvulsant activity in albino CF1 mouse assessed as protection against subcutaneous metrazol-induced seizures at 30 mg/kg, ip after 4 hrs; type: functional, organism-based; design: dose 30 mg/kg; procedure, shortened: as §1
# Mus musculus [5] = assay: Anticonvulsant activity in albino CF1 mouse assessed as protection against subcutaneous metrazol-induced seizures at 100 mg/kg, ip after 4 hrs; type: functional, organism-based; design: dose 100 mg/kg; procedure, shortened: as §1
# Mus musculus [6] = assay: Anticonvulsant activity in albino CF1 mouse assessed as protection against subcutaneous metrazol-induced seizures at 300 mg/kg, ip after 4 hrs; type: functional, organism-based; design: dose 300 mg/kg; procedure, shortened: as §1
# Mus musculus [7] = assay: Anticonvulsant activity in albino CF1 mouse assessed as protection against maximal electroshock-induced seizures at 30 mg/kg, ip after 0.5 hrs; type: functional, organism-based; design: dose 30 mg/kg; procedure, shortened: as §1
# Mus musculus [8] = assay: Anticonvulsant activity in albino CF1 mouse assessed as protection against maximal electroshock-induced seizures at 100 mg/kg, ip after 0.5 hrs; type: functional, organism-based; design: dose 100 mg/kg; procedure, shortened: as §1
# Mus musculus [9] = assay: Anticonvulsant activity in albino CF1 mouse assessed as protection against maximal electroshock-induced seizures at 300 mg/kg, ip after 0.5 hrs; type: functional, organism-based; design: dose 300 mg/kg; procedure, shortened: as §1
# Mus musculus [10] = assay: Anticonvulsant activity in albino CF1 mouse assessed as protection against maximal electroshock-induced seizures at 30 mg/kg, ip after 4 hrs; type: functional, organism-based; design: dose 30 mg/kg; procedure, shortened: as §1
# Mus musculus [11] = assay: Anticonvulsant activity in albino CF1 mouse assessed as protection against maximal electroshock-induced seizures at 100 mg/kg, ip after 4 hrs; type: functional, organism-based; design: dose 100 mg/kg; procedure, shortened: as §1
# Mus musculus [12] = assay: Anticonvulsant activity in albino CF1 mouse assessed as protection against maximal electroshock-induced seizures at 300 mg/kg, ip after 4 hrs; type: functional, organism-based; design: dose 300 mg/kg; procedure, shortened: as §1
# Mus musculus [13] = assay: Neurotoxicity in albino CF1 mouse assessed as minimal motor impairment at 30 mg/kg, ip after 0.5 hrs by rotarod test; type: toxicity, organism-based; design: dose 30 mg/kg, route intraperitoneal; details: in vivo; procedure, shortened: as §1
# Mus musculus [14] = assay: Neurotoxicity in albino CF1 mouse assessed as minimal motor impairment at 100 mg/kg, ip after 0.5 hrs by rotarod test; type: toxicity, organism-based; design: dose 100 mg/kg, route intraperitoneal; details: in vivo; procedure, shortened: as §1
# Mus musculus [15] = assay: Neurotoxicity in albino CF1 mouse assessed as minimal motor impairment at 300 mg/kg, ip after 0.5 hrs by rotarod test; type: toxicity, organism-based; design: dose 300 mg/kg, route intraperitoneal; details: in vivo; procedure, shortened: as §1
# Mus musculus [16] = assay: Neurotoxicity in albino CF1 mouse assessed as minimal motor impairment at 30 mg/kg, ip after 4 hrs by rotarod test; type: toxicity, organism-based; design: dose 30 mg/kg, route intraperitoneal; details: in vivo; procedure, shortened: as §1
# Mus musculus [17] = assay: Neurotoxicity in albino CF1 mouse assessed as minimal motor impairment at 100 mg/kg, ip after 4 hrs by rotarod test; type: toxicity, organism-based; design: dose 100 mg/kg, route intraperitoneal; details: in vivo; procedure, shortened: as §1
# Mus musculus [18] = assay: Neurotoxicity in albino CF1 mouse assessed as minimal motor impairment at 300 mg/kg, ip after 4 hrs by rotarod test; type: toxicity, organism-based; design: dose 300 mg/kg, route intraperitoneal; details: in vivo; procedure, shortened: as §1
# Rattus norvegicus [19] = assay: Anticonvulsant activity in Sprague-Dawley albino rat assessed as protection against maximal electroshock-induced seizures at 30 mg/kg, po after 30 mins; type: functional, organism-based; design: dose 30 mg/kg
# Procedure, shortened: (§2)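 Rats dosed orally. Anti-MES protection was scored as animals protected over animals tested at each time after dosing. Neurotoxicity was scored as motor impairment or sedation, as animals affected over animals tested.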
# Rattus norvegicus [20] = assay: Anticonvulsant activity in Sprague-Dawley albino rat assessed as protection against maximal electroshock-induced seizures at 30 mg/kg, po after 1 hr; type: functional, organism-based; design: dose 30 mg/kg; procedure, shortened: as §2
# Rattus norvegicus [21] = assay: Anticonvulsant activity in Sprague-Dawley albino rat assessed as protection against maximal electroshock-induced seizures at 30 mg/kg, po after 2 hrs; type: functional, organism-based; design: dose 30 mg/kg; procedure, shortened: as §2
# Rattus norvegicus [22] = assay: Anticonvulsant activity in Sprague-Dawley albino rat assessed as protection against maximal electroshock-induced seizures at 30 mg/kg, po after 4 hrs; type: functional, organism-based; design: dose 30 mg/kg; procedure, shortened: as §2
# Rattus norvegicus [23] = assay: Neurotoxicity in Sprague-Dawley albino rat assessed as minimal motor impairment at 30 mg/kg, po by rotarod test; type: toxicity, organism-based; design: dose 30 mg/kg, route oral; details: in vivo; procedure, shortened: as §2
# Rattus norvegicus [24] = assay: Neurotoxicity in pilocarpine-induced status epilepticus Sprague-Dawley albino rat model assessed as minimal motor impairment at 100 mg/kg, ip after 0.25 hr by rotarod test; type: toxicity, organism-based; design: dose 100 mg/kg, route intraperitoneal; details: in vivo
# Rattus norvegicus [25] = assay: Neurotoxicity in pilocarpine-induced status epilepticus Sprague-Dawley albino rat model assessed as minimal motor impairment at 300 mg/kg, ip after 0.25 hr by rotarod test; type: toxicity, organism-based; design: dose 300 mg/kg, route intraperitoneal; details: in vivo
# Procedure, shortened: (§3)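 Rat pilocarpine status epilepticus model: test carbamate given at 0 or 30 min after the first observed Racine stage 3 motor seizure, which marks SE onset. Neurotoxicity was scored within the same model.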
# Rattus norvegicus [26] = assay: Neurotoxicity in pilocarpine-induced status epilepticus Sprague-Dawley albino rat model assessed as minimal motor impairment at 100 mg/kg, ip after 0.5 hrs by rotarod test; type: toxicity, organism-based; design: dose 100 mg/kg, route intraperitoneal; details: in vivo
# Rattus norvegicus [27] = assay: Neurotoxicity in pilocarpine-induced status epilepticus Sprague-Dawley albino rat model assessed as minimal motor impairment at 300 mg/kg, ip after 0.5 hrs by rotarod test; type: toxicity, organism-based; design: dose 300 mg/kg, route intraperitoneal; details: in vivo; procedure, shortened: as §3
# Rattus norvegicus [28] = assay: Neurotoxicity in pilocarpine-induced status epilepticus Sprague-Dawley albino rat model assessed as minimal motor impairment at 100 mg/kg, ip after 1 hr by rotarod test; type: toxicity, organism-based; design: dose 100 mg/kg, route intraperitoneal; details: in vivo
# Rattus norvegicus [29] = assay: Neurotoxicity in pilocarpine-induced status epilepticus Sprague-Dawley albino rat model assessed as minimal motor impairment at 300 mg/kg, ip after 1 hr by rotarod test; type: toxicity, organism-based; design: dose 300 mg/kg, route intraperitoneal; details: in vivo; procedure, shortened: as §3
# Rattus norvegicus [30] = assay: Neurotoxicity in pilocarpine-induced status epilepticus Sprague-Dawley albino rat model assessed as minimal motor impairment at 100 mg/kg, ip after 2 hrs by rotarod test; type: toxicity, organism-based; design: dose 100 mg/kg, route intraperitoneal; details: in vivo
# Rattus norvegicus [31] = assay: Neurotoxicity in pilocarpine-induced status epilepticus Sprague-Dawley albino rat model assessed as minimal motor impairment at 300 mg/kg, ip after 2 hrs by rotarod test; type: toxicity, organism-based; design: dose 300 mg/kg, route intraperitoneal; details: in vivo; procedure, shortened: as §3
# Rattus norvegicus [32] = assay: Neurotoxicity in pilocarpine-induced status epilepticus Sprague-Dawley albino rat model assessed as minimal motor impairment at 100 mg/kg, ip after 4 hrs by rotarod test; type: toxicity, organism-based; design: dose 100 mg/kg, route intraperitoneal; details: in vivo
# Rattus norvegicus [33] = assay: Neurotoxicity in pilocarpine-induced status epilepticus Sprague-Dawley albino rat model assessed as minimal motor impairment at 300 mg/kg, ip after 4 hrs by rotarod test; type: toxicity, organism-based; design: dose 300 mg/kg, route intraperitoneal; details: in vivo; procedure, shortened: as §3
# Rattus norvegicus [34] = assay: Anticonvulsant activity in ip dosed Sprague-Dawley albino rat assessed as protection against pilocarpine-induced status epilepticus after 0.5 hrs; type: functional
# Procedure, shortened: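 Pilocarpine status epilepticus model in rats. Number and severity of convulsive seizures were observed behaviourally.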
structure (smiles),measurement,setting,value
CCCCC(CC)COC(N)=O (racemic),Activity,Mus musculus [1],inactive
same,Activity,Mus musculus [2],inactive
same,Activity,Mus musculus [3],Active
same,Activity,Mus musculus [4],inactive
same,Activity,Mus musculus [5],inactive
same,Activity,Mus musculus [6],inactive
same,Activity,Mus musculus [7],inactive
same,Activity,Mus musculus [8],Active
same,Activity,Mus musculus [9],Active
same,Activity,Mus musculus [10],inactive
same,Activity,Mus musculus [11],inactive
same,Activity,Mus musculus [12],Active
same,Activity,Mus musculus [13],Non-toxic
same,Activity,Mus musculus [14],Non-toxic
same,Activity,Mus musculus [15],Toxic
same,Activity,Mus musculus [16],Non-toxic
same,Activity,Mus musculus [17],Non-toxic
same,Activity,Mus musculus [18],Non-toxic
same,Activity,Rattus norvegicus [19],inactive
same,Activity,Rattus norvegicus [20],inactive
same,Activity,Rattus norvegicus [21],inactive
same,Activity,Rattus norvegicus [22],inactive
same,Activity,Rattus norvegicus [23],Non-toxic
same,Activity,Rattus norvegicus [24],Non-toxic
same,Activity,Rattus norvegicus [25],Toxic
same,Activity,Rattus norvegicus [26],Non-toxic
same,Activity,Rattus norvegicus [27],Toxic
same,Activity,Rattus norvegicus [28],Non-toxic
same,Activity,Rattus norvegicus [29],Toxic
same,Activity,Rattus norvegicus [30],Non-toxic
same,Activity,Rattus norvegicus [31],Toxic
same,Activity,Rattus norvegicus [32],Non-toxic
same,Activity,Rattus norvegicus [33],Toxic
NC(=O)N1c2ccccc2C=Cc2ccccc21 [CARBAMAZEPINE],ED50,Rattus norvegicus [34],50 mg/kg

# — ChEMBL document CHEMBL2086252, “Syntheses and evaluation of anticonvulsant activity of novel branched alkyl carbamates” (J Med Chem, 2012)
